Reference: article PMC10466730 (Cancer cell, 2023)
Where two headings read alike, the source gives them in different places.

Legend:
MOLM-13 cells [1] = assay: Viability assay in MOLM-13 cells; format: cell-based, human; settings: MOLM-13, 72 h; for IC50: Homo sapiens
How it was run: (§1)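 Human AML cell lines were plated at 10,000 cells per well with increasing test compound up to 100 μM for 72 h at 37 °C, 5% CO₂. CellTiter-Glo was added 1:1 for 15 min at room temperature and luminescence was read; MTT was used as an alternative read-out. Percent viability was fitted by non-linear regression to give IC50. Three independent experiments, triplicates.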

panel of AML cell lines = assay: Viability assay in a panel of AML cell lines; format: cell-based, human; settings: AML cell lines with various oncogenic mutations, 72 h
How it was run: as §1

[2] = tested on: MLL-AF9 leukemic bone marrow Crbn^I391V cells; assay: Viability assay in MLL-AF9 leukemic bone marrow Crbn^I391V cells; format: cell-based; settings: Mus musculus, MLL-AF9, 72 h, read-out: IC50 (proliferation)
[3] = tested on: normal bone marrow Crbn^I391V cells; assay: Viability assay in normal bone marrow Crbn^I391V cells; format: cell-based; settings: Mus musculus, 72 h, read-out: IC50 (proliferation)
AML PDX cells = assay: Viability assay in AML PDX cells; format: cell-based, human; settings: read-out: IC50 (viability); two AML PDX samples, 2 days, Figure 5D
How it was run: (§2)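 AML PDX cells or normal human bone marrow cells were plated at 10,000 cells per well with increasing test compound concentrations and cultured for 2 days at 37 °C, 5% CO₂. Viability was read by CellTiter-Glo luminescence or MTT absorbance, normalized to percent viability, and fitted by non-linear regression.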

[4] = tested on: healthy bone marrow cells; assay: Viability assay in healthy bone marrow cells; format: cell-based; settings: Homo sapiens, Bone marrow cell, 48 h, read-out: IC50 (viability)
How it was run: as §2

CK1α-GFP fusion protein = CK1α-GFP fusion protein (Homo sapiens, UniProt P48729+Q96SW2); assay: Flow cytometry degradation assay, HEK293T CK1α-GFP; format: cell-based; settings: 5 h
[5] = molecular target: IKZF2(zinc finger 2)-GFP fusion protein (Homo sapiens, UniProt Q96SW2+Q9UKS7); assay: Flow cytometry degradation assay, HEK293T IKZF2; format: cell-based; settings: HEK293T IKZF2(zinc finger 2)-GFP, 24 h
IKZF1(zinc finger 2)-GFP = IKZF1(zinc finger 2)-GFP (Homo sapiens, UniProt Q13422); assay: Flow cytometry degradation assay, HEK293T IKZF1; format: cell-based; settings: HEK293T IKZF1(zinc finger 2)-GFP
GSPT1-GFP = GSPT1-GFP (Homo sapiens, UniProt P15170+Q96SW2); assay: Flow cytometry degradation assay, HEK293T GSPT1-GFP; format: cell-based
CRBN = CRBN (Homo sapiens, UniProt Q96SW2); assay: HTR-FRET Cereblon binding assay
[6] = molecular target: His-CULT and streptactin-CK1α (Homo sapiens, UniProt P48729+Q96SW2); assay: AlphaScreen ternary complex between CRBN and CK1α; format: binding; settings: compared with lenalidomide
How it was run: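 CK1α–CRBN ternary complex by AlphaScreen in 1× AlphaScreen buffer (3× stock: 150 mM HEPES pH 7.4, 450 mM NaCl, 0.3% BSA, 0.03% Tween 20). Streptactin-CK1α (600 nM solution) and CULT (500 nM solution) were mixed with a 2-fold serial dilution of test compound in 3% DMSO/buffer, in triplicate, for 1 h at 25 °C. Streptactin acceptor and nickel chelate donor beads were then added for 1 h at 25 °C in the dark before reading.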

IKZF2 = IKZF2 (Homo sapiens, UniProt Q96SW2+Q9UKS7); assay: Western blot of IKZF2 in MOLM-13 cells; format: cell-based; settings: MOLM-13, 24 h
How it was run: (§3)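 MOLM-13 cells (1 × 10⁶) were treated 24 h with test compound diluted from DMSO stocks. Cells were pelleted, washed with PBS, lysed in Laemmli buffer by vortexing for 10 min, and boiled at 95 °C for 5 min. Lysates were resolved on 4–15% gradient SDS-PAGE, transferred to PVDF and immunoblotted with target-specific antibodies.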

CK1α = CK1α (Homo sapiens, UniProt P48729+Q96SW2); assay: Western blot of CK1α in MOLM-13 cells; format: cell-based; settings: for CK1α degradation (Western blot): MOLM-13
How it was run: as §3

IKZF1 = IKZF1 (Homo sapiens, UniProt Q13422); assay: Western blot of IKZF1 in MOLM-13 cells; format: cell-based; settings: MOLM-13, 24 h
How it was run: as §3

IKZF3 = IKZF3 (Homo sapiens, UniProt Q9UKT9); assay: Western blot of IKZF3 in MOLM-13 cells; format: cell-based; settings: MOLM-13, 24 h
How it was run: as §3

IKZF4 = IKZF4 (Homo sapiens, UniProt Q9H2S9); assay: Western blot of IKZF4 in MOLM-13 cells; format: cell-based; settings: MOLM-13, 24 h
How it was run: as §3

GSPT1 = GSPT1 (Homo sapiens, UniProt P15170+Q96SW2); assay: Western blot of endogenous GSPT1; format: cell-based; settings: degradation at micromolar concentrations, Figure S2D
MOLM-13 cells [7] = assay: Quantitative global proteomics in MOLM-13 cells; format: cell-based, human; settings: 50 nM, 2 h
MOLM-13 cells [8] = assay: Flow cytometry for apoptosis and differentiation in MOLM-13 cells; format: cell-based, human; settings: MOLM-13, 10 nM and 100 nM, 2 days
How it was run: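 MOLM-13 cells were treated 48 h. For differentiation, cells were stained 20 min in the dark in 2% FBS RPMI for CD13-FITC/CD33-APC or CD14-FITC/CD11b-APC. Mean ± SEM of three experiments; Student's t test.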

MLL-AF9 Crbn^I391V cells [9] = assay: Flow cytometry for apoptosis and differentiation in MLL-AF9 Crbn^I391V cells; format: cell-based, mouse; settings: 10 nM, 24 h post treatment, dependent on humanized CRBN
[10] = tested on: MLL-AF9 Crbn^I391V leukemic cells; assay: Colony assay of MLL-AF9 Crbn^I391V leukemic cells; format: cell-based, mouse; settings: 10 nM, M3434 methylcellulose
How it was run: (§4)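 Murine cells were plated on MethoCult M3434 methylcellulose with test compound: 500 sorted LSK cells from Crbn^I391V mice, or 1000 bone marrow cells from MLL-AF9 Crbn^I391V leukemic mice. Colonies were counted after 5 days and normalized. Cells came from n=3 mice. Mean ± SEM of biological replicates from two experiments.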

[11] = tested on: LSK cells from Crbn^I391V mice; assay: Colony assay of Crbn^I391V LSK cells; format: cell-based, mouse; settings: 10 nM, M3434 methylcellulose
How it was run: as §4

[12] = tested on: primary AML patient samples; assay: Colony assay of primary AML patient samples; format: cell-based, human; settings: 10 nM, n = 8, compared to healthy adult bone marrow or cord blood cells
How it was run: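 Primary AML patient cells, normal bone marrow or cord blood CD34+ HSPCs were plated at 5000 cells on methylcellulose with test compound. Colonies were counted after 7 days and normalized to control. Mean ± SEM of samples from more than three experiments.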

[13] = tested on: MOLM-13 and MOLM-14 cells; assay: Combination viability assay with other AML drugs; format: cell-based, human; settings: 72 h
How it was run: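 MOLM-13 cells were co-treated with test compound plus midostaurin or cytarabine for 72 h. Viability was read by CellTiter-Glo luminescence. A representative of three independent experiments is shown, mean ± SEM of triplicates.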

Pharmacokinetics in mice = format: in vivo, mouse; settings: plasma, ip
How it was run: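 Single intraperitoneal doses in DMSO: one test compound at 5 or 50 mg/kg in male CD1 mice, another at 223 mg/kg in female Crbn^I391V mice. Plasma was collected at set times and compound levels were measured by HPLC.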

MLL-AF9 Crbn^I391V cells [14] = assay: Pharmacodynamics in BL6 mice transplanted with MLL-AF9 Crbn^I391V cells; format: in vivo, mouse
MLL-AF9 Crbn^I391V cells [15] = assay: Efficacy in BL6 mice transplanted with MLL-AF9 Crbn^I391V cells; format: in vivo
MOLM-13 cells [16] = assay: Efficacy in NSG mice transplanted with MOLM-13 cells; format: in vivo; settings: for survival: vs DMSO
AML PDX#2 = assay: Efficacy in NSG mice transplanted with AML PDX; format: in vivo, mouse
Solubility in DMSO = format: physicochemical
[17] = Toxicity in the hematopoietic system of Crbn^I391V mice; format: in vivo, mouse; settings: four rounds of 223 mg/kg, weekly
How it was run: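 Female Crbn^I391V mice aged 8–12 weeks received DMSO or 223 mg/kg test compound once weekly for four rounds. They were sacrificed 4 weeks later. Blood was analysed on a hematology analyser, and stem/progenitor compartments were assessed by flow cytometry.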

MLL-AF9 Crbn^I391V cells [18] = assay: Efficacy in Crbn^I391V mice transplanted with MLL-AF9 Crbn^I391V cells; format: in vivo, mouse; settings: 223 mg/kg weekly, non-irradiated Crbn^I391V mice
[19] = read-out: IC50 (cell viability)

Chain of CK1α (P48729 whole entry): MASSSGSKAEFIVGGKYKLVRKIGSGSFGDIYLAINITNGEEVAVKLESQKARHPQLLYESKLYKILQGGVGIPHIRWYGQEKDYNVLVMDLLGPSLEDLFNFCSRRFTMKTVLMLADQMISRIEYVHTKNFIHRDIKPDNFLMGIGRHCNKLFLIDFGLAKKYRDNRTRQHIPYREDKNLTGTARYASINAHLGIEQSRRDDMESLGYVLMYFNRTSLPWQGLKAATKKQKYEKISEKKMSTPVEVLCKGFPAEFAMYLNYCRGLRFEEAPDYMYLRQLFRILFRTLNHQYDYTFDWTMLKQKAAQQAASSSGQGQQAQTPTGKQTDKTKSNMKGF
Chain of CK1α (Q96SW2 whole entry): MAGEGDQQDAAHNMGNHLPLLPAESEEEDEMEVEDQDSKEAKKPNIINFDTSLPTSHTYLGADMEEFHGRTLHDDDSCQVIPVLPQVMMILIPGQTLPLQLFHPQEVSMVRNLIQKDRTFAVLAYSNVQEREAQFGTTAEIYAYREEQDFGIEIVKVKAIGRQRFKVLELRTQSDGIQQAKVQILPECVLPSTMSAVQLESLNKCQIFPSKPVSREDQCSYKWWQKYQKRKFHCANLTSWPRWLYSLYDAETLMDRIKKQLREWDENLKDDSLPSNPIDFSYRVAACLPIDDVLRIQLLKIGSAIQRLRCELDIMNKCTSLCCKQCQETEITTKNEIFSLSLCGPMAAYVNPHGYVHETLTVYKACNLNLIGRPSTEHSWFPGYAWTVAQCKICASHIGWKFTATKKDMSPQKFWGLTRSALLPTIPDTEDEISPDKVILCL
Chain of CK1α (Q16531 whole entry partner): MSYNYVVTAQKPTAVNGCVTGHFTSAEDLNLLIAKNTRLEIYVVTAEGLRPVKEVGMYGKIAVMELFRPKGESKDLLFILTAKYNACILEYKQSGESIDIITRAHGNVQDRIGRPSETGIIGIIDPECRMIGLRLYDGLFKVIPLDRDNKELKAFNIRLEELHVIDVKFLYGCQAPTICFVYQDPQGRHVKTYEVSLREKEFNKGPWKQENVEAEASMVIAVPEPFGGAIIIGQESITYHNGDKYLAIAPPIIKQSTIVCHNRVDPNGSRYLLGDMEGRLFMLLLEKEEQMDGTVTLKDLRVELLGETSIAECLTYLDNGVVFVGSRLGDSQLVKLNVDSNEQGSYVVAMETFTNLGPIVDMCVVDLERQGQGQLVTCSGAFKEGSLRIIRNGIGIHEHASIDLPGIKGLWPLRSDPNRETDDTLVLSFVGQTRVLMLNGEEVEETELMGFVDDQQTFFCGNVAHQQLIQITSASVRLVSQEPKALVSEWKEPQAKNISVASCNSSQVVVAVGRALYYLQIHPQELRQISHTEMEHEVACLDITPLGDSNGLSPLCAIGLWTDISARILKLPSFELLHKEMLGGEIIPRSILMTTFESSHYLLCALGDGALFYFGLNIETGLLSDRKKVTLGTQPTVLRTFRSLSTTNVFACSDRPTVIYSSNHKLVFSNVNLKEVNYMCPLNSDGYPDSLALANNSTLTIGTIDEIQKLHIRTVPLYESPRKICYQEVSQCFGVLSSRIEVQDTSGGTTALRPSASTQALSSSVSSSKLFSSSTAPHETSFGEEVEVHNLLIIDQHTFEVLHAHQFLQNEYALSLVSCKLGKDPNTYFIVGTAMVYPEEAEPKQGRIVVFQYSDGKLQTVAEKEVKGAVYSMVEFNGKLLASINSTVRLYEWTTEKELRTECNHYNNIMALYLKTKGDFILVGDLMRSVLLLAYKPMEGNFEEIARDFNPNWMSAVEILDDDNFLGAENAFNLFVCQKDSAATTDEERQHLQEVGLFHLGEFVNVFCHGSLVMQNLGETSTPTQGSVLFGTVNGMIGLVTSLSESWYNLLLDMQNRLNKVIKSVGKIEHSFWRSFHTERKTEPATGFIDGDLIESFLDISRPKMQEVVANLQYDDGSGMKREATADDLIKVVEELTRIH
Chain of IKZF2 (Q9UKS7 whole entry): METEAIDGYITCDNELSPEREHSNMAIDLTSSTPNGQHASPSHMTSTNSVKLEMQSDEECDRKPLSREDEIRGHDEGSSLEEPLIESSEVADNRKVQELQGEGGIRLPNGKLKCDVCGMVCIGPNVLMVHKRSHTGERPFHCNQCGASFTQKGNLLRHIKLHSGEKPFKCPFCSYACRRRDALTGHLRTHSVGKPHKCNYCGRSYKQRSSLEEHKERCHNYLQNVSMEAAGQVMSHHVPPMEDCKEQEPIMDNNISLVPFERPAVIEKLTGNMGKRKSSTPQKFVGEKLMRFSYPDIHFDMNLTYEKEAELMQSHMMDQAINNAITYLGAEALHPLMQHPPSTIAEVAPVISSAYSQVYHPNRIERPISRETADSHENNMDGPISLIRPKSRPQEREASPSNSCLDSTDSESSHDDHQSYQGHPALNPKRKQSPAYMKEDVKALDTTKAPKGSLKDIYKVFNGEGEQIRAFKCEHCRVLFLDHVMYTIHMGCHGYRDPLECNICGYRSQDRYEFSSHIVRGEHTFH
Chain of IKZF2 (Q96SW2 whole entry): as the sequence (Q96SW2 whole entry) above
Chain of IKZF2 (Q16531 whole entry partner): as the sequence (Q16531 whole entry partner) above
Chain of His-CULT and streptactin-CK1α (Q96SW2 318-426 limits assumed): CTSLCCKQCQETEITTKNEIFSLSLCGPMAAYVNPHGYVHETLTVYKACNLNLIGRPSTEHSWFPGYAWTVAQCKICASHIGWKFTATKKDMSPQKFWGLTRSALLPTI
Chain of His-CULT and streptactin-CK1α (P48729 whole entry): as the sequence (P48729 whole entry) above
Chain of CRBN (Q96SW2 whole entry): as the sequence (Q96SW2 whole entry) above

COc1ccc2cc(C(=O)Nc3ccc4c(c3)CN(C3CCC(=O)NC3=O)C4=O)ccc2c1 (centres unmarked) [DEG-35, N-(2-(2,6-dioxopiperidin-3-yl)-1-oxoisoindolin-5-yl)-6-methoxy-2-naphthamide]
IC50 (MOLM-13 cells [1]; [19]): 5 nM | IC50 (MOLM-13 cells [1]; read-out: IC50 (viability)): 5.7 nM | cellular growth inhibition (MOLM-13 cells [1]; unlike lenalidomide, Figure 1E): inhibited cellular growth | IC50 values (growth) (panel of AML cell lines): single digit nM to low μM | IC50 [2]: 9.2 nM | IC50 [3]: 100 nM | IC50 (AML PDX cells): 5.2 nM | IC50 [4]: 15.7 nM | DCmax CK1α (CK1α-GFP fusion protein): 84% | DCmax IKZF2 [5]: 92% | DCmax IKZF1-GFP (IKZF1(zinc finger 2)-GFP): 12% | DCmax GSPT1-GFP (GSPT1-GFP): 24% | Kd (CRBN): 473 nM | ternary complex between CRBN and CK1α [6]: significantly stronger ternary complex | IKZF2 degradation (Western blot) (IKZF2): efficiently degraded IKZF2 | CK1α degradation (Western blot) (CK1α): efficiently degraded CK1α | concentrations depleting CK1α (as low as) (CK1α; MOLM-13, 24 h, Western blot): 1 to 10 nM | activity against IKZF1 (Western blot) (IKZF1): limited activity | activity against IKZF3 (Western blot) (IKZF3): limited activity | activity against IKZF4 (Western blot) (IKZF4): limited activity | endogenous GSPT1 degradation (Western blot) (GSPT1): limited degradation at nanomolar concentrations | CK1α rank in global proteomics (MOLM-13 cells [7]): most significantly downregulated protein | apoptosis induction and myeloid differentiation (MOLM-13 cells [8]): significant dose-dependent apoptosis induction and myeloid differentiation | apoptosis and myeloid differentiation (MLL-AF9 Crbn^I391V cells [9]): resulted in apoptosis and myeloid differentiation at nanomolar concentrations | reduction of colonies [10]: half | LSK derived colonies [11]: not affected | colony formation [12]: reduced colony formation | sensitivity to DEG-35 on co-treatment with cytarabine [13]: more sensitive | sensitivity to DEG-35 on co-treatment with midostaurin [13]: more sensitive | half-life (Pharmacokinetics in mice; male, CD1, mouse): 2.5 h | degradation of CK1α and IKZF2 in leukemic cells from bone marrow and spleen (MLL-AF9 Crbn^I391V cells [14]; single dose 50 mg/kg, 24 h and 72 h): efficient degradation of CK1α and IKZF2 | body weight (MLL-AF9 Crbn^I391V cells [15]; 50 mg/kg): without overt weight loss | leukemia progression (MLL-AF9 Crbn^I391V cells [15]; 50 mg/kg, vs DMSO): delayed leukemia progression | body weight (MOLM-13 cells [16]; 50 mg/kg): without overt weight loss | disease burden (spleen and liver weights) (MOLM-13 cells [16]; 50 mg/kg): decreased spleen and liver weights | survival (MOLM-13 cells [16]; 50 mg/kg): significantly prolonged survival | survival (AML PDX#2; AML PDX#2, DEG-35 vs DMSO): significant prolonged survival

COc1cccc2c1OCC(C(=O)Nc1ccc3c(c1)CN(C1CCC(=O)NC1=O)C3=O)=C2 (centres unmarked) [DEG-77, N-(2-(2,6-dioxopiperidin-3-yl)-1-oxoisoindolin-5-yl)-8-methoxy-2H-chromene-3-carboxamide]
IC50 (MOLM-13 cells [1]; [19]): 4 nM | IKZF2 degradation (Western blot) (IKZF2): maintained comparable activity | CK1α degradation (Western blot) (CK1α): maintained comparable activity | half-life (Pharmacokinetics in mice; female, Crbn^I391V, mouse, 223 mg/kg): 16.9 h | increase in solubility in DMSO compared to DEG-35 (Solubility in DMSO): 10 fold | degradation of IKZF2, CK1α, GSPT1 in bone marrow and splenic leukemic cells (MLL-AF9 Crbn^I391V cells [14]; one injection 223 mg/kg, 24, 48 and 72 h): degradation of IKZF2 and CK1α but not GSPT1 | body weight (MLL-AF9 Crbn^I391V cells [15]; 223 mg/kg weekly): without loss of total body weight | survival (MLL-AF9 Crbn^I391V cells [15]; 223 mg/kg weekly, vehicle 35 days): 66 days | leukemia progression in secondary transplant (MLL-AF9 Crbn^I391V cells [15]; cells from mice treated in the primary transplant): pronounced delay in leukemia progression | survival (MOLM-13 cells [16]; 223 mg/kg weekly): increased survival | survival (AML PDX#2; 223 mg/kg weekly from 4 weeks post-transplant): significant extension of survival | engraftment of PDX cells in the bone marrow (AML PDX#2; after a single injection, >85% prior to treatment): around 40% | WBC counts [17]: modest reduction of WBC counts | platelets and RBC counts [17]: remained unchanged | stem cell compartment frequency [17]: reduced HSC and MPP1 frequency | survival (MLL-AF9 Crbn^I391V cells [18]): significant increase in survival
